Screening data: PubChem BioAssay, several laboratories
Wee1 stabilizer = blocks degradation of human Wee1 kinase; 220,000 compounds, 1.2% hits; HeLa Luc-Wee1K328M stability, luciferase luminescence; 100% = proteasome inhibitor MG132 effect; P30291; reporter increase, % at 5 µM; AID 1321;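 active = activation above the mean of all tested compounds plus 3 SD, set per screening run, cut at about 8.8% in these data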;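 note: cells exposed to compound for 20 h before luminescence read; 0% = DMSO alone and 100% = MG132 at 30 µM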
RBBP9 inhibitor = blocks human serine hydrolase RBBP9; O75884; recombinant RBBP9, FP-Rh probe fluorescence polarization; inhibition, % at 7.94 µM; 220,000 compounds, 0.2% hits;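 active = inhibition above the campaign mean of all tested compounds plus 3 SD, cut at about 14% in these data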;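 note: plate controls were DMSO wells with RBBP9 for no effect and wells lacking RBBP9 protein for full effect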
Target sequence (O75884 whole entry, looked up): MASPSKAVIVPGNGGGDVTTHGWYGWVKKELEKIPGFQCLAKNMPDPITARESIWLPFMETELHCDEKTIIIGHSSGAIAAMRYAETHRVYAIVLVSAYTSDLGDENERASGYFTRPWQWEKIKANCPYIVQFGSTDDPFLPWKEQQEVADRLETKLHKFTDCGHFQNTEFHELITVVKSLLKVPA
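Measured by – fluorescence polarization · Test system – RBBP9 protein · Input – 2.5 µM RBBP9 dispensing solution, before mixing · Measure – percent inhibition from mP, scaled between DMSO and no-protein wells · Benchmarks – DMSO-treated enzyme wells and wells lacking RBBP9 · Times – preincubation 30 min plus labeling 45 min at 25 °C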
L929 necroptosis = L929 zVAD cell death inhibition; L929 zVAD necroptosis rescue, ATP luminescence, 24 h; with zVAD 60 µM; viability rescue, % at 10 µM; 220,000 compounds, 0.38% hits; AID 1377;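 active = activation, scaled between plate controls, above about 75%, limit read from the data; inactive = activation under that limit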;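 note: 0% = zVAD with DMSO and 100% = DMSO alone without zVAD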
p97 inhibitor = inhibitors of human p97 ATPase; P55072; recombinant p97 ATPase, Kinase-Glo ATP luminescence, 3 h; inhibition, % at 8 µM; 220,000 compounds, 0.42% hits; AID 1481; in the data active = inhibition above about 15%;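 note: 0% = DMSO vehicle and 100% = wells lacking enzyme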
PfM18AAP inh-1 = blocks P. falciparum M18 aspartyl aminopeptidase; recombinant PfM18AAP, H-Glu-NHMec fluorogenic cleavage; inhibition, % at 7.35 µM; 290,000 compounds, 1.2% hits; AID 1822;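 active = inhibition above the campaign mean inhibition over all tested compounds plus 3 SD, cut at about 28% in these data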;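 note: 0% = plate median of test compound wells and 100% = 2 mM ZnCl2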
TNF death inh = inhibitors of TNF-alpha induced necroptosis in Jurkat FADD-/- cells; Jurkat FADD-/- TNF necroptosis rescue, ATP luminescence, 24 h; 0 = TNF only, 100 = no-TNF cells; activation (protection from cell death), % at 10 µM; 220,000 compounds, 0.068% hits; AID 463075;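 active = activation, meaning protection from cell death, of at least 50% relative to plate controls; inactive = activation below 50%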;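 note: necroptosis triggered by 40 ng/mL TNF-alpha added together with compound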
p97 inh conf = confirmation of human p97 ATPase inhibitors; AID 1517; recombinant p97 ATPase, Kinase-Glo ATP luminescence; 760 compounds, 44% hits; shares compounds with p97 inhibitor; inhibition, % at 8 µM;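 active = percent inhibition of p97 ATPase above a set limit, the primary screen's mean plus 3 SD, cut at about 15% in these data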;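 note: 0% = DMSO wells and 100% = wells lacking p97 protein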
RBBP9 inh conf = confirmation of human RBBP9 inhibitors | shares compounds with RBBP9 inhibitor | inhibition, % at 7.94 µM | recombinant RBBP9, FP-Rh probe fluorescence polarization | AID 1537 | 410 compounds, 36% hits;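 active = inhibition above the hit cutoff derived for the primary screen, cut at about 15% in these data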;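 note: 0% = RBBP9 with DMSO and 100% = wells lacking RBBP9 protein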
PfM18AAP inh-2 = PfM18AAP inhibition, confirmation; shares compounds with PfM18AAP inh-1; recombinant PfM18AAP, H-Glu-NHMec fluorogenic cleavage; inhibition, % at 7.35 µM; 2,400 compounds, 28% hits; AID 2170;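 active = mean inhibition over replicate wells above the hit cutoff set for the earlier primary screen, cut at about 29% in these data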;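 note: 0% = median of test compound wells and 100% = 2 mM ZnCl2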
CTSL1 counter = counter-screen for PFM18AAP inhibitors: confirmation of human cathepsin L inhibitors; 2,400 tested, under 10 active; purified cathepsin L1, Z-Leu-Arg-MCA fluorescence; inhibition, % at 5.96 µM; shares compounds with PfM18AAP inh-1;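 active = average inhibition across replicates above the hit cutoff set in the earlier primary screen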;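 note: 0% = median of test compound wells and 100% = Z-Phe-Ala-diazomethylketone 1 µM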
Target sequence (P07711 whole entry, looked up): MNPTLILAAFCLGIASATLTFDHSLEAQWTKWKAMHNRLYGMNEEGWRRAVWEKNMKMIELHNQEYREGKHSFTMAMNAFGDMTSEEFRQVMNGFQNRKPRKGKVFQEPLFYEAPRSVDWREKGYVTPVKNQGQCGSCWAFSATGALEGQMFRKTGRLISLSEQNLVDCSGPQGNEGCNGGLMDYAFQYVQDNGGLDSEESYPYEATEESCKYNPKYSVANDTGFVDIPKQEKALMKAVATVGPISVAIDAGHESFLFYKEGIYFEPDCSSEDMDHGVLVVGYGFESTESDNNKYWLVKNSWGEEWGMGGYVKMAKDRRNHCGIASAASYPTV
An asterisk follows results filed as active; . = not tested or not shown. Most compounds without a hit are left out; they make up all but 2.7% or so of the library.

SMILES | Wee1 stabilizer | RBBP9 inhibitor | L929 necroptosis | p97 inhibitor | PfM18AAP inh-1 | TNF death inh | p97 inh conf | others
CCOC(=O)c1c(NS(=O)(=O)c2ccccc2)n(CCCOC)c2nc3ccccc3nc12 | -3.0 | 0.5 | 1.4 | 45.0* | 17.9 | -0.7 | 17.0*
C[C@]12CC[C@@H]3c4ccc(O)c(O)c4CC[C@H]3[C@@H]1CC[C@@H]2O | 1.9 | -2.3 | . | 22.7* | 57.1* | . | 4.7 | PfM18AAP inh-2=91.6*;CTSL1 counter=-4.3
CCCCNC(=O)c1c(N)n(CCCOC)c2nc3ccccc3nc12 | 6.1 | -7.3 | 12.0 | 21.7* | 9.1 | 2.6 | -2.2
N=Cc1c(O)n(-c2ccc(C34CC5CC(CC(C5)C3)C4)cc2)c(=O)[nH]c1=O | -1.0 | -2.5 | 1.0 | 2.2 | -2.7 | 1.6 | .
COCCOC(=O)c1c(N)n(Cc2ccco2)c2nc3ccccc3nc12 | 1.6 | -3.8 | 1.8 | 4.8 | 17.3 | -0.3 | .
Nc1ccccc1-[n+]1c(-c2ccccc2)cc(-c2ccccc2)cc1-c1ccccc1 | -2.9 | -0.4 | 0.8 | 15.7* | -22.6 | -0.2 | 10.4
COCCCn1c(N)c(C(=O)OCCOC)c2nc3ccccc3nc21 | 6.8 | -7.6 | 2.4 | 23.8* | 9.5 | -1.3 | 3.9
O=C(O)Cn1cc(/C=C2\C(=O)NC(=O)N(c3ccc(Cl)cc3)C2=O)c2ccccc21 | . | . | . | . | 25.8 | . | .
NC(=O)c1ccc(N=Cc2c(O)n(Cc3ccco3)c(=O)[nH]c2=O)cc1 | -0.2 | -5.9 | 0.3 | 7.3 | 11.2 | 1.4 | .
CN(C)C1C(=O)C(C(N)=O)=C(O)C2(O)C(=O)C3=C(O)c4c(O)cccc4C(C)(O)C3C(O)C12 (stereo unspecified) | . | . | . | . | 55.6* | . | . | PfM18AAP inh-2=-21.3;CTSL1 counter=0.8
COCCCNC(=O)c1c(NC(=O)c2ccco2)n(Cc2ccccc2)c2nc3ccccc3nc12 | 3.6 | 2.9 | -1.2 | 23.7* | 12.4 | -3.5 | 3.8
Cc1ccc(S(=O)(=O)N(C)C/N=C(\N)N[N+](=O)[O-])cc1 | 1.4 | -3.9 | -0.9 | 15.4* | -4.7 | 2.3 | 7.4
COc1ccccc1NC1(C#N)CCCCC1 | 0.4 | -3.2 | 0.1 | 1.1 | -1.8 | -0.3 | .
Oc1ccc(CC2(N3CCCC3)CCCCC2)cc1 | . | . | . | . | -12.9 | . | .
COc1ccc(CN2C(=O)NC(=O)/C(=C/c3ccc([N+](=O)[O-])o3)C2=O)cc1 | -1.7 | -11.6 | 0.7 | 0.7 | 4.9 | 0.1 | .
COc1ccc(-n2c(O)c(C=NCCN(C)C)c(=O)[nH]c2=O)cc1 | -2.9 | -1.1 | 0.5 | 7.2 | -3.6 | 4.7 | .
CCn1nc(-c2ccccc2)nc2c(=O)n(C)c(=O)nc1-2 | -0.4 | -10.9 | 3.3 | 37.1* | 6.7 | -16.3 | 34.3*
OC(c1cccc(Cl)c1)(c1cccc(Cl)c1)C1CN2CCC1CC2 (stereo unspecified) | -0.7 | -7.0 | 5.2 | 5.7 | 1.3 | 5.6 | .
CC(=O)N1N=C2C3CCN(CC3)C2C1c1ccc(C)cc1 (stereo unspecified) | -1.2 | -2.8 | . | 0.9 | 2.0 | -0.8 | .
Cn1c(O)c(Cc2cccc(Cl)c2Cl)c(=O)n(C)c1=O | . | . | . | . | -7.3 | . | .
Oc1ccc(C(=C(Cl)Cl)c2ccc(O)cc2)cc1 | . | . | . | . | 7.4 | . | .
O=C(O)CC1OCC=C2CN3CCC45C6=CC(=O)C(=O)C([N+](=O)[O-])=C6NC4C1C2CC35 (stereo unspecified) | 0.7 | 2.5 | 1.9 | 38.3* | 23.9 | 2.8 | 36.6*
N#Cc1c(/N=C/c2c(O)n(Cc3ccco3)c(=O)[nH]c2=O)sc2c1CCCC2 | -0.4 | -14.1 | 0.2 | 6.6 | 37.1* | -1.5 | . | PfM18AAP inh-2=-43.2;CTSL1 counter=-4.4
O=C1C(=O)c2ccccc2-c2ccccc21 | 2.6 | 2.7 | -4.8 | 31.9* | 20.7 | -27.1 | 38.0*
CCN(CC)c1ccc(N=Cc2c(O)n(Cc3ccco3)c(=O)[nH]c2=O)cc1 | 2.1 | 9.3 | 3.6 | 3.8 | 42.2* | 0.8 | . | PfM18AAP inh-2=-52.1;CTSL1 counter=-0.4
SMILES | Wee1 stabilizer | RBBP9 inhibitor | L929 necroptosis | p97 inhibitor | PfM18AAP inh-1 | TNF death inh | p97 inh conf | others
Cc1ccccc1N1CCN(C2CCCN(C(=O)COc3ccccc3)C2)CC1 (stereo unspecified) | . | . | . | . | -4.6 | . | .
COc1ccc(Cn2c(N)c(C(=O)NCc3ccco3)c3nc4ccccc4nc32)cc1OC | 2.5 | 5.9 | 0.7 | 32.0* | 19.2 | -6.0 | 6.8
c1ccc2c(c1)Sc1ccccc1N2CC1CN2CCC1CC2 (stereo unspecified) | -0.9 | 2.4 | 3.0 | 17.7* | 3.3 | -6.0 | 15.2*
COc1cc(O)c(C(=O)O)c(-c2cc(O)c(O)cc2C)c1 | . | . | 0.6 | . | . | -0.6 | .
COC(=O)[C@@H](N)CCCN=C(N)N[N+](=O)[O-] | . | . | 0.4 | . | . | 1.9 | .
CC(O)(CS(=O)(=O)c1ccccc1)C(=O)Nc1cccc(C(F)(F)F)c1 (stereo unspecified) | -1.2 | 2.5 | 0.5 | 1.0 | 1.6 | -0.4 | .
O=C1NC(=O)N(Cc2ccco2)C(=O)/C1=C/C=C/c1ccco1 | -0.6 | 0.6 | 0.8 | 31.2* | 35.2* | -17.9 | 12.1 | PfM18AAP inh-2=-3.6;CTSL1 counter=-1.8
CC(=O)N1N=C2C3CCN(CC3)C2C1c1cccc2ccccc12 (stereo unspecified) | 6.9 | 2.5 | . | 16.0* | 5.5 | 0.8 | 10.8
O=P(CCl)(Nc1ccccc1)C(Cl)(Cl)Cl (stereo unspecified) | 0.5 | -2.6 | 0.2 | 2.2 | -2.2 | 0.7 | .
N#CC(C#N)=NNc1ccc(S(N)(=O)=O)cc1 | 4.5 | -8.0 | 0.2 | 23.4* | -2.2 | 2.5 | 25.0*
C[C@]12CCC3=C4CCC(=O)C=C4CC[C@H]3C1CC[C@@H]2O (stereo partly specified) | . | . | . | . | -5.6 | . | .
COc1cc2c(cc1/C=C/[N+](=O)[O-])OCO2 | 10.7* | -11.2 | -2.8 | -1.0 | 38.4* | -7.6 | . | PfM18AAP inh-2=17.2;CTSL1 counter=0.6
C[N+]1(C)[C@@H]2CC[C@H]1CC(OC(=O)[C@@H](CO)c1ccccc1)C2 (stereo partly specified) | . | . | . | . | 44.0* | . | . | PfM18AAP inh-2=32.9*;CTSL1 counter=-1.7
O=C1C(=O)c2cccc3cccc1c23 | -3.6 | 0.4 | 0.3 | 11.4 | 4.2 | -6.5 | .
CN1CCN2c3ccc(N)cc3CC3(C(=O)NC(=O)NC3=O)C2C1 (stereo unspecified) | 1.6 | 20.5* | -0.4 | -3.6 | 43.7* | -0.8 | . | RBBP9 inh conf=64.9*;PfM18AAP inh-2=-44.6;CTSL1 counter=1.9
